Assay results published in ChEMBL document CHEMBL1121406, “Synthesis, in vitro opiate activity, and intramolecular tyrosine--tryptophan distances of [4-tryptophan]enkephalin analogues. A reassessment of conformational models of enkephalin in solution” (1980).
Peptide text beside a SMILES is read from it.

species on record: Cavia porcellus; assay: Relative narcotic agonistic activity was performed by inhibition of electrically evoked contractions compared with [Met5]-enkephalin (100%) in guinea pig ileum; assay type: functional; parameters: scale not given: the % may be the effect or the level left
Summary of the method: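 Isolated guinea pig ileum; inhibition of electrically evoked contractions as agonist read-out. Single pulses of 4-ms duration at 3 to 6 V; isometric contractions recorded. Potency expressed relative to [Met5]enkephalin taken as 100%.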

Structure (SMILES)	Activity [%]
COc1ccc(C[C@H](N)C(=O)NCC(=O)NCC(=O)N[C@@H](Cc2c[nH]c3ccccc23)C(=O)N[C@@H](CCSC)C(=O)O)cc1	0.5
CSCC[C@H](NC(=O)[C@H](Cc1c[nH]c2ccccc12)N(C)C(=O)CNC(=O)CNC(=O)[C@@H](N)Cc1ccc(O)cc1)C(=O)O	39
N[C@@H](Cc1ccc(O)cc1)C(=O)NCC(=O)NCC(=O)N[C@@H](Cc1c[nH]c2ccccc12)C(=O)N1CCC[C@H]1C(=O)O	1
CSCC[C@H](NC(=O)[C@H](Cc1ccccc1)NC(=O)CNC(=O)CNC(=O)[C@@H](N)Cc1ccc(O)cc1)C(=O)O	100
CC(C)C[C@@H](C(=O)O)N(C)C(=O)[C@H](Cc1c[nH]c2ccccc12)NC(=O)CNC(=O)CNC(=O)[C@@H](N)Cc1ccc(O)cc1	4
CC(C)C[C@H](NC(=O)[C@H](Cc1c[nH]c2ccccc12)NC(=O)CNC(=O)CNC(=O)[C@@H](N)Cc1ccc(O)cc1)C(=O)O	10
COc1ccc(C[C@H](N)C(=O)NCC(=O)NCC(=O)N[C@@H](Cc2ccccc2)C(=O)N[C@@H](CCSC)C(=O)O)cc1	2
CC(C)C[C@@H](C(=O)O)N(C)C(=O)[C@H](Cc1ccccc1)NC(=O)CNC(=O)CNC(=O)[C@@H](N)Cc1ccc(O)cc1	70
N[C@@H](Cc1ccc(O)cc1)C(=O)NCC(=O)NCC(=O)N[C@@H](Cc1ccccc1)C(=O)N1CCC[C@H]1C(=O)O	1
CSCC[C@H](NC(=O)[C@H](Cc1c[nH]c2ccccc12)NC(=O)CNC(=O)CNC(=O)[C@@H](N)Cc1ccc(O)cc1)C(=O)O (H-YGGWM-OH)	27
CC(C)C[C@H](NC(=O)[C@H](Cc1ccccc1)NC(=O)CNC(=O)CNC(=O)[C@@H](N)Cc1ccc(O)cc1)C(=O)O [ENKEPHALIN]	24
